Source: ChEMBL document CHEMBL2417528, “Synthesis and anticancer activity evaluation of a series of [1,2,4]triazolo[1,5-a]pyridinylpyridines in vitro and in vivo” (Eur J Med Chem, 2013)
pIC50: −log10 of the molar value. Activity calls are given as the source filed them. The rule behind the calls is not given here.

Key:
MCF7 = experiment: Antiproliferative activity against human MCF7 cells after 48 hrs by MTT assay; format: functional, cell-based; conditions: MCF7, 48 h
Method in brief: (§1)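 Cells seeded at 3000–5000 per well in DMEM with 10% FBS and preincubated 24 h at 37 °C. Cell numbers were titrated so controls stay in exponential growth, then 48 h drug exposure. MTT added for 4 h, formazan pelleted by centrifugation and dissolved in DMSO, OD read at 490 nm. IC50 calculated from inhibition ratios, mean of three separate experiments in triplicate.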

HCT-116 [1] = experiment: Antiproliferative activity against human HCT116 cells after 48 hrs by MTT assay; format: functional, cell-based; conditions: HCT-116, 48 h; method in brief: as §1
[2] = Antiproliferative activity against human U87MG cells after 48 hrs by MTT assay; format: functional, cell-based, U-87MG ATCC; conditions: U-87 MG; method in brief: as §1
HCT-116 [3] = experiment: Inhibition of PI3K in human HCT116 cells assessed as reduction of AKT phosphorylation at Ser473 at 10 uM after 1 hr by Western blot analysis; format: cell-based
Method in brief: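 HCT-116 cells seeded at 1 × 10⁶ per well in DMEM with 10% FBS and grown 16 h at 37 °C. Treated 1 h at 37 °C at […] or with DMSO. Cells washed in ice-cold PBS, lysed, and clarified at 12,000 rpm for 20 min at 4 °C. Protein quantified by BCA, run on SDS-PAGE, transferred to nitrocellulose, and probed for AKT and p-Ser473 AKT.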

Mus musculus [4] = experiment: Toxicity in mouse S180 cells xenografted mouse assessed as change on body weight at 5 mg/kg, po qd for 10 days; format: organism-based, CCRF S-180; design: dose 5 mg/kg, route oral; conditions: in vivo, 240 h
Method in brief: (§2)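 S-180 tumor-bearing mice (6 per group) dosed orally once daily for 10 days at 1 or 5 mg/kg in DMSO/PEG400/5% glucose (10:60:30), with a vehicle solvent group. Body weights recorded daily. Animals sacrificed on Day 11.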

Mus musculus [5] = experiment: Toxicity in mouse S180 cells xenografted mouse assessed as change on body weight at 1 mg/kg, po qd for 10 days; format: organism-based, CCRF S-180; design: dose 1 mg/kg, route oral; conditions: in vivo, 240 h; method in brief: as §2
Mus musculus [6] = experiment: Toxicity in mouse S180 cells xenografted mouse assessed as mortality at 20 mg/kg, po; format: organism-based, CCRF S-180; design: dose 20 mg/kg, route oral; conditions: in vivo
CCRF S-180 [7] = experiment: Antitumor activity against mouse S180 cells xenografted in mouse assessed as inhibition of tumor growth at 5 mg/kg, po qd for 10 days relative to control; format: functional; conditions: CCRF S-180, 240 h
Method in brief: (§3)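 Mice bearing sarcoma S-180 randomized into three groups of 6. Compound in DMSO/PEG400/5% glucose (10:60:30) given orally once daily for 10 days at 1 or 5 mg/kg. The solvent group received the same volume of vehicle. Mice sacrificed on Day 11, tumors weighed, and tumor-weight inhibitory ratio calculated versus the solvent group.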

CCRF S-180 [8] = experiment: Antitumor activity against mouse S180 cells xenografted in mouse assessed as inhibition of tumor growth at 1 mg/kg, po qd for 10 days relative to control; format: functional; conditions: CCRF S-180, 240 h; method in brief: as §3

Structure (SMILES)	pIC50 (MCF7)	pIC50 (HCT-116 [1])	pIC50 [2]	inhibition (HCT-116 [3])	Activity (Mus musculus [4]) [%]	Activity (Mus musculus [5])	Activity (Mus musculus [6])	inhibition in vivo at 5 mg/kg (CCRF S-180 [7]) [%]	inhibition in vivo at 1 mg/kg (CCRF S-180 [8]) [%]
COc1ncc(-c2ccc3nc(N)nn3c2)cc1NS(=O)(=O)c1ccc(F)cc1	5.71	5.53	5.40	–	–	–	–	–	–
CCOC(=O)CNc1nc2ccc(-c3cnc(OC)c(NS(=O)(=O)c4ccc(F)cc4)c3)cn2n1	5.36	5.36	5.10	–	–	–	–	–	–
COc1ncc(-c2ccn3nc(NC(C)=O)nc3c2)cc1NS(=O)(=O)c1ccc(F)cc1	5.76	5.88	5.62	–	–	–	–	–	–
O=C(Nc1nc2ccc(-c3cnc(Cl)c(NS(=O)(=O)c4ccc(F)cc4)c3)cn2n1)C1CC1	< 4.22	5.00	4.96	–	–	–	–	–	–
CC(=O)Nc1nc2ccc(-c3cnc(Cl)c(NS(=O)(=O)c4ccc(F)cc4)c3)cc2s1	6.64	–	–	Active	–	–	–	–	–
COc1ncc(-c2ccc3nc(N)nn3c2)cc1NS(=O)(=O)c1ccc(C)cc1	5.81	5.47	5.60	–	–	–	–	–	–
COc1ncc(-c2ccc3nc(N)nn3c2)cc1NS(=O)(=O)c1ccc(Cl)cc1	5.74	5.60	5.51	–	–	–	–	–	–
CC(=O)Nc1nc2ccc(-c3cnc(Cl)c(NS(=O)(=O)c4ccc(C)cc4)c3)cn2n1	5.49	5.58	5.42	–	–	–	–	–	–
COc1ncc(-c2ccn3nc(NC(C)=O)nc3c2)cc1NS(=O)(=O)c1ccc(Cl)cc1	5.91	5.88	5.67	–	–	–	–	–	–
COc1ncc(-c2ccc3nc(NC(C)=O)nn3c2)cc1NS(=O)(=O)c1ccc(F)cc1	6.08	6.07	5.74	Active	< 90	Non-toxic	Non-toxic	75.8	20
COc1ncc(-c2ccn3nc(N)nc3c2)cc1NS(=O)(=O)c1ccc(F)cc1	6.04	6.09	5.75	Active	–	–	Toxic	–	–
COCCNc1nc2ccc(-c3cnc(OC)c(NS(=O)(=O)c4ccc(F)cc4)c3)cn2n1	5.62	5.34	5.19	–	–	–	–	–	–
COc1ncc(-c2ccc3nc(NCC(N)=O)nn3c2)cc1NS(=O)(=O)c1ccc(F)cc1	5.08	5.21	5.24	–	–	–	–	–	–
CCOCCNc1nc2ccc(-c3cnc(OC)c(NS(=O)(=O)c4ccc(F)cc4)c3)cn2n1	5.87	5.03	5.09	–	–	–	–	–	–
COc1ncc(-c2ccc3nc(NC(C)=O)nn3c2)cc1NS(=O)(=O)C1CC1	5.79	5.65	5.43	–	–	–	–	–	–
COc1ncc(-c2ccc3nc(NC(C)=O)nn3c2)cc1NS(=O)(=O)c1ccc(F)cc1F	6.06	6.13	5.70	–	–	–	–	–	–
CC(=O)Nc1nc2ccc(-c3cnc(Cl)c(NS(=O)(=O)c4ccc(F)cc4)c3)cn2n1	4.70	5.03	5.16	–	–	–	–	–	–
COc1ncc(-c2ccn3nc(NC(C)=O)nc3c2)cc1NS(=O)(=O)c1ccc(C)cc1	5.87	5.86	5.69	–	–	–	–	–	–
COc1ncc(-c2ccc3nc(NC(C)=O)nn3c2)cc1NS(=O)(=O)c1ccc(C)cc1	6.09	6.22	5.80	–	–	–	–	–	–
COc1ncc(-c2ccc3nc(NC(=O)C4CC4)nn3c2)cc1NS(=O)(=O)c1ccc(F)cc1	5.59	5.76	5.31	–	–	–	–	–	–
Cn1c(=O)n(-c2ccc(C(C)(C)C#N)cc2)c2c3cc(-c4cnc5ccccc5c4)ccc3ncc21 [DACTOLISIB]	6.14	5.94	5.88	–	–	–	–	–	–
COc1ncc(-c2ccc3nc(NCC(=O)O)nn3c2)cc1NS(=O)(=O)c1ccc(F)cc1	4.90	5.06	5.01	–	–	–	–	–	–
COc1ncc(-c2ccc3nc(NC(C)=O)nn3c2)cc1NS(=O)(=O)c1ccc(Cl)cc1	5.70	6.13	5.68	–	–	–	–	–	–
CNC(=O)CNc1nc2ccc(-c3cnc(OC)c(NS(=O)(=O)c4ccc(F)cc4)c3)cn2n1	5.60	5.31	5.14	–	–	–	–	–	–
